Reference: ChEMBL document CHEMBL3862029, “Discovery of 8-Membered Ring Sulfonamides as Inhibitors of Oncogenic Mutant Isocitrate Dehydrogenase 1” (ACS Med Chem Lett, 2016)
In brackets after ≈: the same amount, converted by molar mass. Activity calls are given as the source filed them. No cut-off for these calls is given here.

Tests used:
[1] = Half life in human liver microsomes at 1 uM by LC-MS/MS analysis; assay type: ADME
[2] = tested on: Isocitrate dehydrogenase [NADP] cytoplasmic (Homo sapiens), O75874 [R132C]; assay: Inhibition of human C-terminal His8-tagged IDH1-R132C mutant expressed in Escherichia coli Rosetta cells assessed as change in melting temperature at 5 uM measured over 20 mins using SYPRO orange dye by DSF analysis
Isocitrate dehydrogenase [NADP] cytoplasmic (Homo sapiens), O75874 [R132C], sequence (O75874 whole entry R132C): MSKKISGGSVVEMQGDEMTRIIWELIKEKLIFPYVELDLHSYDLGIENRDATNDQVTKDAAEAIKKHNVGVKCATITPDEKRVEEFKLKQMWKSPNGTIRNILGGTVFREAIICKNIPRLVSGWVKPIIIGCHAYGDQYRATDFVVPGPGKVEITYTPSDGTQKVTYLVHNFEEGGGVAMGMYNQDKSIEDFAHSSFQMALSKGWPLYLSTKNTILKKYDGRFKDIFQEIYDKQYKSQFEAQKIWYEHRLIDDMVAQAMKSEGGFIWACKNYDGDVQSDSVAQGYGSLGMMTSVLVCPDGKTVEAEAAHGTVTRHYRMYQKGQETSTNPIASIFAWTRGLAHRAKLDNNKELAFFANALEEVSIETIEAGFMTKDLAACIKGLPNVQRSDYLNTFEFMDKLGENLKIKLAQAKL
How it was run: (§1)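 Differential scanning fluorimetry of recombinant enzyme, giving melting temperature shift with compound present. Mean of 3 independent experiments, each with 7 replicates.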

[3] = Cytotoxicity against human HA1EM cells assessed as decrease in intracellular ATP levels at >10 uM measured after 72 hrs by CellTiter-Glo assay; assay type: toxicity, cell-based
How it was run: (§2)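 IDH1-R132H-overexpressing HA1E-M cells treated for 72 h. After media harvest, viability assessed by morphology and ATP levels. Values are normalized to DMSO controls, mean ± SD of three independent experiments each run in triplicate.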

[4] = biological target: Isocitrate dehydrogenase [NADP] cytoplasmic (Homo sapiens, UniProt O75874); assay: Inhibition of wild type human C-terminal His8-tagged IDH1 expressed in Escherichia coli Rosetta cells assessed as reduction in isocitrate to alpha-KG conversion preincubated for 15 mins followed by substrate addition in presence of NADP+ by resazurin based diaphorase-coupled fluorescence assay
Isocitrate dehydrogenase [NADP] cytoplasmic (Homo sapiens, UniProt O75874), sequence (O75874 whole entry): as the sequence (O75874 whole entry R132C) above, with C132R counted along it
How it was run: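 Wild-type IDH1 activity read as NADPH production from NADP+ and isocitrate, through a diaphorase-coupled fluorescence reaction analogous to the primary screen.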

[5] = tested on: Isocitrate dehydrogenase [NADP] cytoplasmic (Homo sapiens), O75874 [R132H]; assay: Inhibition of human C-terminal His8-tagged IDH1-R132H mutant expressed in Escherichia coli Rosetta assessed as inhibition of ketoreductase activity by measuring NADPH consumption preincubated for 20 mins followed by addition of NADPH and alpha-KG as substrate in presence of Mg2+ by spectrophotometric method
Isocitrate dehydrogenase [NADP] cytoplasmic (Homo sapiens), O75874 [R132H], sequence (O75874 whole entry R132H): as the sequence (O75874 whole entry R132C) above, with C132H counted along it
How it was run: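 Orthogonal confirmation assay: IDH1-R132H ketoreductase activity with NADPH detected by absorbance. Positives retested in 8-point dose.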

[6] = Protein binding in human plasma at 5 uM measured after 5 hrs by rapid equilibrium dialysis method; assay type: ADME, cell-free; settings: read-out: PPB (converted)
[7] = biological target: Isocitrate dehydrogenase [NADP] cytoplasmic (Homo sapiens, UniProt O75874, R132C); assay: Inhibition of human C-terminal His8-tagged IDH1-R132C mutant expressed in Escherichia coli Rosetta assessed as inhibition of ketoreductase activity by measuring NADPH consumption preincubated for 10 mins followed by addition of NADPH and alpha-KG as substrate by fluorescence method
Isocitrate dehydrogenase [NADP] cytoplasmic (Homo sapiens, UniProt O75874, R132C), sequence (O75874 2-414 R132C limits assumed): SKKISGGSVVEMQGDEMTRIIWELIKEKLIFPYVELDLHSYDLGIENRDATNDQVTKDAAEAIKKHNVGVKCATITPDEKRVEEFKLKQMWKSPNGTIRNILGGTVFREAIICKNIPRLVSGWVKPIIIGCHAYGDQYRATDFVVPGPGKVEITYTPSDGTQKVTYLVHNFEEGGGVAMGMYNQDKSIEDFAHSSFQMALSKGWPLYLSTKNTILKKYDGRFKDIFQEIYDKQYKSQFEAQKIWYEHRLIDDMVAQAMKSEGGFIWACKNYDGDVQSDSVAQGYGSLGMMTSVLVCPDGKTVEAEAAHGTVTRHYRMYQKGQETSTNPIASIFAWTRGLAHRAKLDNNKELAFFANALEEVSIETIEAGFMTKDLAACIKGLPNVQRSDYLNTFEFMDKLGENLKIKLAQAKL

[8] = tested on: Isocitrate dehydrogenase [NADP] cytoplasmic (Homo sapiens), O75874 [R132H]; assay: (§3) Competitive inhibition of recombinant human C-terminal His8-tagged IDH1-R132H mutant expressed in Escherichia coli Rosetta cells assessed as inhibition of ketoreductase activity by measuring NADPH consumption preincubated for 10 mins followed by addition of NADPH and varying levels of alpha-KG as substrate in presence of constant Mg2+ concentration by fluorescence method
[9] = Octanol-phosphate buffer partition coefficient, log D of compound at pH 7.4 at 67 uM; assay type: physicochemical
[10] = Cytotoxicity against human THP1 cells assessed as decrease in intracellular ATP levels at >10 uM measured after 72 hrs by CellTiter-Glo assay; assay type: toxicity, cell-based; settings: thp-1, 72 h
[11] = tested on: Isocitrate dehydrogenase [NADP] cytoplasmic (Homo sapiens), O75874 [R132H]; assay: Inhibition of human C-terminal His8-tagged IDH1-R132H mutant expressed in Escherichia coli Rosetta cells assessed as inhibition of ketoreductase activity measured as NADPH consumption preincubated for 60 mins followed by addition of NADPH and alpha-KG as substrate measured after 50 mins using Mg2+ …
[12] = tested on: Isocitrate dehydrogenase [NADP] cytoplasmic (Homo sapiens), O75874 [R132H]; assay: Inhibition of human C-terminal His8-tagged IDH1-R132H mutant expressed in Escherichia coli Rosetta assessed as inhibition of ketoreductase activity by measuring NADPH consumption preincubated for 10 mins followed by addition of NADPH and alpha-KG as substrate by fluorescence method
How it was run: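 Purified IDH1-R132H incubated with α-KG and NADPH; direct kinetic read of falling NADPH fluorescence, run in dose. Enzyme concentration kept below that of the screening assays so inhibitor stays far above enzyme. IC50 values are geometric means of at least three independent experiments.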

[13] = tested on: Isocitrate dehydrogenase [NADP] cytoplasmic (Homo sapiens), O75874 [R132H]; assay: as §3, with “and” for “and varying levels of”, “varying levels of” for “constant”
[14] = Thermodynamic solubility of the compound in PBS at 100 uM and pH 7.4 measured after 18 hrs by UPLC-MS analysis; assay type: physicochemical; settings: read-out: Therm_solubility
[15] = Cytotoxicity against human U937 cells assessed as decrease in intracellular ATP levels at >10 uM measured after 72 hrs by CellTiter-Glo assay; assay type: toxicity, cell-based; settings: u-937, 72 h
[16] = biological target: T1, Isocitrate dehydrogenase [NADP] cytoplasmic (Homo sapiens, UniProt O75874, R132H); assay: Inhibition of human C-terminal His8-tagged IDH1-R132H mutant expressed in Escherichia coli Rosetta assessed as inhibition of ketoreductase activity by measuring NADPH consumption preincubated for 60 mins followed by addition of alpha-KG as substrate measured after 50 mins in presence of NADPH and Mg2+ by resazurin based diaphorase-coupled fluorescence assay
How it was run: (§4)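 IDH1-R132H–Mg2+ ketoreductase assay reading NADPH consumption through a diaphorase-coupled fluorescence reaction. Buffer contained 0.01% Tween 20 against aggregation. Primary screen at 15 μM in duplicate, with positives set at ≥60% inhibition in both replicates. Retests were in 8-point dose.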
Target sequence in this assay (O75874 2-414 R132H limits assumed): as the sequence (O75874 2-414 R132C limits assumed) above, with C131H counted along it

[17] = Half life in mouse liver microsomes at 1 uM by LC-MS/MS analysis; assay type: ADME
[18] = Protein binding in mouse plasma at 5 uM measured after 5 hrs by rapid equilibrium dialysis method; assay type: ADME, cell-free; settings: read-out: PPB (converted)
[19] = biological target: Isocitrate dehydrogenase [NADP], mitochondrial (Homo sapiens) (UniProt P48735); assay: Inhibition of human C-terminal FLAG-tagged IDH2-R140Q mutant (1 to 452 residues) expressed in baculovirus infeceted sf9 cells assessed as inhibition of ketoreductase activity preincubated for 10 mins followed by addition of NADPH and alpha-KG as substrate by fluorescence method
[20] = tested on: Isocitrate dehydrogenase [NADP] cytoplasmic (Homo sapiens), O75874 [R132H]; assay: Inhibition of human C-terminal His8-tagged IDH1-R132H mutant expressed in Escherichia coli Rosetta cells assessed as change in melting temperature at 5 uM measured over 20 mins using SYPRO orange dye by DSF analysis; how it was run: as §1
[21] = tested on: Isocitrate dehydrogenase [NADP] cytoplasmic (Homo sapiens), O75874 [R132H]; assay: (§5) Inhibition of IDH1-R132H mutant (unknown origin) expressed in human HA1EM cells assessed as suppression of R-2HG secretion measured after 72 hrs by LC-MS/MS analysis; assay type: cell-based
How it was run: (§6)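 HA1E-M cells (HEK-293 derivative) engineered to overexpress IDH1-R132H and release R-2HG into growth media. Compound treatment for 72 h, then R-2HG in conditioned media measured by LC-MS. Values normalized to DMSO-treated controls; EC50 from three independent experiments, each run in triplicate.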

[22] = biological target: T1, Isocitrate dehydrogenase [NADP] cytoplasmic; assay: as §5; assay type: cell-based; how it was run: as §6
Target sequence in this assay (O75874 whole entry R132H): as the sequence (O75874 whole entry R132C) above, with C132H counted along it

[23] = tested on: Isocitrate dehydrogenase [NADP] cytoplasmic (Homo sapiens), O75874 [R132H]; assay: Inhibition of human C-terminal His8-tagged IDH1-R132H mutant expressed in Escherichia coli Rosetta cells assessed as inhibition of ketoreductase activity measured as NADPH consumption preincubated for 60 mins followed by addition of NADPH and alpha-KG as substrate measured after 50 mins using Mg2+ as cofactor in presence of tween-20 detergent by resazurin/diaphorase-coupled fluorescence analysis; how it was run: as §4
[24] = Cytotoxicity against human U937 cells assessed as decrease in intracellular ATP levels up to 10 uM measured after 72 hrs by CellTiter-Glo assay; assay type: toxicity, cell-based; settings: u-937, 72 h
[25] = Cytotoxicity against human THP1 cells assessed as decrease in intracellular ATP levels up to 10 uM measured after 72 hrs by CellTiter-Glo assay; assay type: toxicity, cell-based; settings: thp-1, 72 h
[26] = Cytotoxicity against human HA1EM cells assessed as decrease in intracellular ATP levels up to 10 uM measured after 72 hrs by CellTiter-Glo assay; assay type: toxicity, cell-based; how it was run: as §2

SMILES: C[C@@H]1CN([C@@H](C)CO)S(=O)(=O)c2ccc(C#Cc3cccc(F)c3)cc2O[C@H]1CN(C)C(=O)NC1CCCCC1
- half-life at 1 µM [1]: 42 s
- ΔTm [2]: 1.4 °C
- Activity [3]: Toxic
- IC50 [4]: > 20000 nM
- inhibition [5]: Active
- fraction unbound at 5 h, 5 µM [6]: 0.005
- IC50 [7]: 2500 nM
- inhibition [8]: Active
- logD at 67 µM [9]: 5.19
- Activity [10]: Toxic
- inhibition [11]: Active
- inhibition [12]: Active
- inhibition [13]: Active
- solubility thermodynamic at 18 h, 100 µM [14]: 5 µM (≈ 2.86 µg/mL)
- Activity [15]: Toxic
- IC50 [16]: 50 to 57 nM
- half-life at 1 µM [17]: 42 s
- fraction unbound at 5 h, 5 µM [18]: 0.037
- IC50 [19]: > 20000 nM
- ΔTm [20]: 3.7 °C
- inhibition [21]: Dose-dependent effect
- EC50 [22]: 300 nM
- inhibition [23]: Active
- Activity [24]: Non-Toxic
- Activity [25]: Non-Toxic
- Activity [26]: Non-Toxic
